Experimental data from ChEMBL document CHEMBL4190234, “Design, synthesis and anticancer activity of new monastrol analogues bearing 1,3,4-oxadiazole moiety” (Eur J Med Chem, 2017).

Experiments:
[1] = tested on: MOLT-4; assay: Potency index, ratio of monastrol IC50 to compound IC50 for human MOLT4 cells; format: functional
[2] = tested on: HL-60(TB); assay: Growth inhibition of human HL-60(TB) cells incubated for 24 hrs by MTT assay; format: functional, cell-based; conditions: HL-60, 24 h
Procedure, shortened: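 Cells at 1.2-1.8×10^4 cells/ml in DMEM with 10% FBS, 10 µg/ml insulin and 1% penicillin/streptomycin, plated overnight at 37°C. Serial 10-fold dilutions added to 0.01–100 µM final, medium as negative control, 24 h. MTT (5 mg/ml) added for 4 h, formazan dissolved in acid-isopropanol, A490 read. Eight separate experiments; percent viable cells used to derive IC50.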

[3] = tested on: HL-60(TB); assay: Cell cycle arrest in human HL-60(TB) cells assessed as accumulation at S phase at 0.112 uM after 24 hrs by propidium iodide staining based flow cytometry (reference value: 22.84%); format: functional
[4] = tested on: HL-60(TB); assay: Induction of apoptosis in human HL-60(TB) cells assessed as late apoptotic cells at 0.112 uM after 24 hrs by Annexin V-FITC/propidium iodide staining based flow cytometry (reference value: 0.39%); format: functional
[5] = tested on: HL-60(TB); assay: Cell cycle arrest in human HL-60(TB) cells assessed as accumulation of apoptotic cells in pre-G phase at 0.112 uM after 24 hrs by propidium iodide staining based flow cytometry (reference value: 1.44%); format: functional
[6] = tested on: HL-60(TB); assay: Cell cycle arrest in human HL-60(TB) cells assessed as accumulation at G2/M phase at 0.112 uM after 24 hrs by propidium iodide staining based flow cytometry (reference value: 7.29%); format: functional
[7] = tested on: HL-60(TB); assay: Potency index, ratio of monastrol IC50 to compound IC50 for human HL-60(TB) cells; format: functional
[8] = tested on: HL-60(TB); assay: Induction of apoptosis in human HL-60(TB) cells assessed as necrotic cells at 0.112 uM after 24 hrs by Annexin V-FITC/propidium iodide staining based flow cytometry (reference value: 0.2%); format: functional
[9] = tested on: HL-60(TB); assay: Induction of apoptosis in human HL-60(TB) cells assessed as live cells at 0.112 uM after 24 hrs by Annexin V-FITC/propidium iodide staining based flow cytometry (reference value: 98.57%); format: functional
[10] = tested on: HL-60(TB); assay: Cell cycle arrest in human HL-60(TB) cells assessed as accumulation at G0/G1 phase at 0.112 uM after 24 hrs by propidium iodide staining based flow cytometry (reference value: 68.43%); format: functional
[11] = tested on: HL-60(TB); assay: Induction of apoptosis in human HL-60(TB) cells assessed as increase in apoptotic cells at 0.112 uM after 24 hrs by Annexin V-FITC/propidium iodide staining based flow cytometry relative to control; format: functional
[12] = tested on: HL-60(TB); assay: Induction of apoptosis in human HL-60(TB) cells assessed as early apoptotic cells at 0.112 uM after 24 hrs by Annexin V-FITC/propidium iodide staining based flow cytometry (reference value: 0.84%); format: functional
[13] = tested on: MOLT-4; assay: Induction of apoptosis in human MOLT4 cells assessed as necrotic cells at 0.16 uM after 24 hrs by Annexin V-FITC/propidium iodide staining based flow cytometry (reference value: 0.11%); format: functional
[14] = tested on: MOLT-4; assay: Induction of apoptosis in human MOLT4 cells assessed as live cells at 0.16 uM after 24 hrs by Annexin V-FITC/propidium iodide staining based flow cytometry (reference value: 99.12%); format: functional
[15] = tested on: MOLT-4; assay: Cell cycle arrest in human MOLT4 cells assessed as accumulation of apoptotic cells in pre-G phase at 0.16 uM after 24 hrs by propidium iodide staining based flow cytometry (reference value: 0.88%); format: functional
Procedure, shortened: (§1)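 MOLT-4 cells (1×10^6) exposed 24 h to 0.160 or 0.430 μM test agent, DMSO (0.002%) control; trypsinized, washed in ice-cold PBS, fixed in ice-cold 70% ethanol ≥2 h at 4°C, washed, stained with propidium iodide DNA kit; cell cycle distribution (pre-G, G0/G1, S, G2/M) by flow cytometry.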

[16] = tested on: MOLT-4; assay: Induction of apoptosis in human MOLT4 cells assessed as increase in apoptotic cells at 0.16 uM after 24 hrs by Annexin V-FITC/propidium iodide staining based flow cytometry relative to control; format: functional
[17] = tested on: MOLT-4; assay: Induction of apoptosis in human MOLT4 cells assessed as late apoptotic cells at 0.16 uM after 24 hrs by Annexin V-FITC/propidium iodide staining based flow cytometry (reference value: 0.24%); format: functional
[18] = tested on: MOLT-4; assay: Cell cycle arrest in human MOLT4 cells assessed as accumulation at G0/G1 phase at 0.16 uM after 24 hrs by propidium iodide staining based flow cytometry (reference value: 74.22%); format: functional; procedure, shortened: as §1
[19] = tested on: MOLT-4; assay: Cell cycle arrest in human MOLT4 cells assessed as accumulation at S phase at 0.16 uM after 24 hrs by propidium iodide staining based flow cytometry (reference value: 20.55%); format: functional; procedure, shortened: as §1
[20] = tested on: MOLT-4; assay: Induction of apoptosis in human MOLT4 cells assessed as early apoptotic cells at 0.16 uM after 24 hrs by Annexin V-FITC/propidium iodide staining based flow cytometry (reference value: 0.53%); format: functional
[21] = tested on: MOLT-4; assay: Cell cycle arrest in human MOLT4 cells assessed as accumulation at G2/M phase at 0.16 uM after 24 hrs by propidium iodide staining based flow cytometry (reference value: 4.35%); format: functional; procedure, shortened: as §1

CCOC(=O)C1=C(C)NC(SCc2nnc(-c3ccc(Cl)cc3)o2)=NC1c1ccc(Br)cc1 (stereo unspecified)
Ratio IC50 [1]: 3
IC50 [2]: 143 nM

CCOC(=O)C1=C(C)NC(SCc2nnc(-c3ccc(Cl)cc3)o2)=NC1c1cccc(Cl)c1 (stereo unspecified)
Activity [3]: 27.59%
Activity [4]: 6.67%
Activity [5]: 24.72%
Activity [6]: 14.81%
IC50 [2]: 56 nM
Ratio IC50 [7]: 2.5
Activity [8]: 1.36%
Activity [9]: 75.28%
Activity [10]: 32.88%
fold change (FC) [11]: 19.3
Activity [12]: 17.09%

CCOC(=O)C1=C(C)NC(SCc2nnc(-c3ccc(Cl)cc3)o2)=NC1c1ccc(Cl)cc1Cl (stereo unspecified)
Activity [13]: 1.46%
Activity [14]: 82.17%
Activity [15]: 17.83%
Ratio IC50 [1]: 3
IC50 [2]: 153 nM
fold change (FC) [16]: 21
Activity [17]: 5.89%
Activity [18]: 38.52%
Activity [19]: 17.04%
Activity [20]: 10.48%
Activity [21]: 26.61%

CCOC(=O)C1=C(C)NC(SCc2nnc(-c3ccc(Cl)cc3)o2)=NC1c1ccc(Cl)cc1 (stereo unspecified)
IC50 [2]: 103 nM
Ratio IC50 [7]: 1.5
